{"source": "ChEMBL document CHEMBL1240366", "about": "“Blockade of X4-tropic HIV-1 cellular entry by GSK812397, a potent noncompetitive CXCR4 receptor antagonist” (Antimicrob Agents Chemother, 2010)", "key": {"[1]": {"assay": "Volume of distribution at steady state in dog at 1 mg/kg, iv administered as single dose after 24 hrs by liquid chromatography-mass spectroscopy", "assay_type": "ADME, organism-based, Canis lupus familiaris", "design": "dose 1 mg/kg, route intravenous", "conditions": "in vivo, read-out: Vdss; call rule not given here"}, "[2]": {"assay": "Clearance in rat at 1 mg/kg, iv administered as single dose after 24 hrs by liquid chromatography-mass spectroscopy", "assay_type": "ADME, organism-based", "design": "dose 1 mg/kg, route intravenous", "conditions": "in vivo", "outline": "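Single intravenous dose of 1 mg/kg. Plasma was sampled at serial times over 24 h and measured by LC-MS/MS. Clearance was derived by pharmacokinetic analysis.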"}, "[3]": {"assay": "Oral bioavailability in rat at 3 mg/kg administered as single dose after 24 hrs by liquid chromatography-mass spectroscopy", "assay_type": "ADME, organism-based", "conditions": "in vivo"}, "[4]": {"assay": "Oral bioavailability in monkey at 3 mg/kg administered as single dose after 24 hrs by liquid chromatography-mass spectroscopy", "assay_type": "ADME, organism-based, Macaca mulatta", "conditions": "rhesus monkey, in vivo"}, "[5]": {"molecular_target": "Angiotensin-converting enzyme (Homo sapiens, UniProt P12821)", "sequence (P12821 whole entry)": "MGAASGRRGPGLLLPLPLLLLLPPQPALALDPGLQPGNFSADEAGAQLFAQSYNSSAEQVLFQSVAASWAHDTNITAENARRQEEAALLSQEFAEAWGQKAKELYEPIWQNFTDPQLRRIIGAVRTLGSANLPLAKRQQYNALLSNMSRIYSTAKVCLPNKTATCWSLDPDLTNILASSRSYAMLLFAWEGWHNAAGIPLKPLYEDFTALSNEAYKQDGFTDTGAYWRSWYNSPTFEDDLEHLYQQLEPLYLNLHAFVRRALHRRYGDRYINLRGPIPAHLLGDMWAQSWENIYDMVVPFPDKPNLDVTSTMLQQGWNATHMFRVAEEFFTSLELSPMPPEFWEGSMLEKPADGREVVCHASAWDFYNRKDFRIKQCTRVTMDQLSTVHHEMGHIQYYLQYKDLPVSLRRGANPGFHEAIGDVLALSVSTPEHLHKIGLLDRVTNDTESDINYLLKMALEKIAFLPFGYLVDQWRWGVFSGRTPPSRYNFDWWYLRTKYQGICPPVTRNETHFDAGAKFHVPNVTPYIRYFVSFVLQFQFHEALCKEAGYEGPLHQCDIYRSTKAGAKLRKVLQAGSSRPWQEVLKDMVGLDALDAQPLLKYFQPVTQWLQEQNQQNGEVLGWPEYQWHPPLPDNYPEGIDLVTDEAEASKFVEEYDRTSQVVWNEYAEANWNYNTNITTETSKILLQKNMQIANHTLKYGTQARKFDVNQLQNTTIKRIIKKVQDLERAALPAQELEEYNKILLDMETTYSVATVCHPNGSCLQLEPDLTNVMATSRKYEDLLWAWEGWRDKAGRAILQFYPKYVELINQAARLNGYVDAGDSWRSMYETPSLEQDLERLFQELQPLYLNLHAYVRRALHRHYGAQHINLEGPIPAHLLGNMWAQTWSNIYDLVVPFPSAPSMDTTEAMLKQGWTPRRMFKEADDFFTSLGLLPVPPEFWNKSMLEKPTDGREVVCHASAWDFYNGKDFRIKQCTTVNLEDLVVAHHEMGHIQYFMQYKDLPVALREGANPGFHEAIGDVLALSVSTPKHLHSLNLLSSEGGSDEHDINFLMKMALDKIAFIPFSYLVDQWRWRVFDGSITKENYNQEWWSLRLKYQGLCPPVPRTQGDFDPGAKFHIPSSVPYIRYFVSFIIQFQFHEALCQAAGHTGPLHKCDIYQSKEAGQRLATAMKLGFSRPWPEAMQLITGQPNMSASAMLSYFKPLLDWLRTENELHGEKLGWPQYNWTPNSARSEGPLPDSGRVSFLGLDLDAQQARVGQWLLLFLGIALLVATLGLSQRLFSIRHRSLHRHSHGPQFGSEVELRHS", "assay": "Inhibition of ACE"}, "Cytochrome P450 2D6": {"molecular_target": "Cytochrome P450 2D6 (Homo sapiens, UniProt P10635)", "sequence (P10635 whole entry)": "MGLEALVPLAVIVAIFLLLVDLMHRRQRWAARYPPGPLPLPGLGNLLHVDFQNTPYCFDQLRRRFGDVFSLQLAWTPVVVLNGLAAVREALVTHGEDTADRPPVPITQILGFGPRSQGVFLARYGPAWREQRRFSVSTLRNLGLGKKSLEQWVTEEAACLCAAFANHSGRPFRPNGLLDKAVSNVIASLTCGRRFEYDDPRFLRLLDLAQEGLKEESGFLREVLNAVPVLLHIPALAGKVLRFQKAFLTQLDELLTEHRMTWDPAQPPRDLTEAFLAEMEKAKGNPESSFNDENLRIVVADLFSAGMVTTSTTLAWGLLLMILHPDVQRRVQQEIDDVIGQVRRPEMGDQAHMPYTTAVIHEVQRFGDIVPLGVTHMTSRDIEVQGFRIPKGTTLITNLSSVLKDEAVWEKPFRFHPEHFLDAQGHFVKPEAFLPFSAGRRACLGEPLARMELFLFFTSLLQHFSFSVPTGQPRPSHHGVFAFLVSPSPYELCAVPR", "assay": "Inhibition of CYP2D6 up to 30 uM", "assay_type": "ADME"}, "[6]": {"system": "Human immunodeficiency virus 1", "assay": "Antiviral activity against HIV1 isolate 05-121782 assessed as inhibition of viral replication after 7 days by scintillation counting", "assay_type": "functional, organism-based", "conditions": "Human immunodeficiency virus 1, isolate 05-121782, 168 h"}, "[7]": {"system": "Human immunodeficiency virus 1", "assay": "Antiviral activity against HIV1 isolate 05-121786 assessed as inhibition of viral replication after 7 days by scintillation counting", "assay_type": "functional, organism-based", "conditions": "Human immunodeficiency virus 1, isolate 05-121786, 168 h"}, "[8]": {"system": "Human immunodeficiency virus 1", "assay": "Antiviral activity against HIV1 isolate 05-121771 assessed as inhibition of viral replication after 7 days by scintillation counting", "assay_type": "functional, organism-based", "conditions": "Human immunodeficiency virus 1, isolate 05-121771, 168 h"}, "[9]": {"system": "Human immunodeficiency virus 1", "assay": "Antiviral activity against HIV1 isolate 05-121777 assessed as inhibition of viral replication after 7 days by scintillation counting", "assay_type": "functional, organism-based", "conditions": "Human immunodeficiency virus 1, isolate 05-121777, 168 h"}, "[10]": {"system": "Human immunodeficiency virus 1", "assay": "Antiviral activity against HIV1 isolate 05-121780 assessed as inhibition of viral replication after 7 days by scintillation counting", "assay_type": "functional, organism-based", "conditions": "Human immunodeficiency virus 1, isolate 05-121780, 168 h"}, "[11]": {"system": "Human immunodeficiency virus 1", "assay": "Antiviral activity against HIV1 isolate 05-121783 assessed as inhibition of viral replication after 7 days by scintillation counting", "assay_type": "functional, organism-based", "conditions": "Human immunodeficiency virus 1, isolate 05-121783, 168 h"}, "[12]": {"system": "Human immunodeficiency virus 1", "assay": "Antiviral activity against HIV1 isolate 05-121788 assessed as inhibition of viral replication after 7 days by scintillation counting", "assay_type": "functional, organism-based", "conditions": "Human immunodeficiency virus 1, isolate 05-121788, 168 h"}, "[13]": {"system": "Human immunodeficiency virus 1", "assay": "Antiviral activity against HIV1 isolate 05-121794 assessed as inhibition of viral replication after 7 days by scintillation counting", "assay_type": "functional, organism-based", "conditions": "Human immunodeficiency virus 1, isolate 05-121794, 168 h"}, "[14]": {"system": "Human immunodeficiency virus 1", "assay": "Antiviral activity against HIV1 isolate 05-121795 assessed as inhibition of viral replication after 7 days by scintillation counting", "assay_type": "functional, organism-based", "conditions": "Human immunodeficiency virus 1, isolate 05-121795, 168 h"}, "[15]": {"system": "Human immunodeficiency virus 1", "assay": "Antiviral activity against HIV1 isolate 05-121800 assessed as inhibition of viral replication after 7 days by scintillation counting", "assay_type": "functional, organism-based", "conditions": "Human immunodeficiency virus 1, isolate 05-121800, 168 h"}}}
{"smiles": "CN1CCN(c2cccc3nc(CN(C)[C@H]4CCCc5cccnc54)c(CO)n23)CC1", "values": [{"measurement": "Vd", "setting": "[1]", "result": 5.3, "unit": "L/kg"}, {"measurement": "clearance", "setting": "[2]", "result": 4.5, "unit": "mL/min/kg"}, {"measurement": "bioavailability", "setting": "[3]", "result": 21, "unit": "%"}, {"measurement": "bioavailability", "setting": "[4]", "result": 17, "unit": "%"}, {"measurement": "IC50", "setting": "[5]", "result": 193, "unit": "nM"}, {"measurement": "inhibition (INH)", "setting": "Cytochrome P450 2D6", "result": "Not Active"}, {"measurement": "IC50", "setting": "[6]", "result": 1, "unit": "nM"}, {"measurement": "IC50", "setting": "[7]", "result": 1, "unit": "nM"}, {"measurement": "IC50", "setting": "[8]", "result": 1, "unit": "nM"}, {"measurement": "IC50", "setting": "[9]", "result": 1, "unit": "nM"}, {"measurement": "IC50", "setting": "[10]", "result": 1, "unit": "nM"}, {"measurement": "IC50", "setting": "[11]", "result": 1, "unit": "nM"}, {"measurement": "IC50", "setting": "[12]", "result": 1, "unit": "nM"}, {"measurement": "IC50", "setting": "[13]", "result": 1, "unit": "nM"}, {"measurement": "IC50", "setting": "[14]", "result": 1, "unit": "nM"}, {"measurement": "IC50", "setting": "[15]", "result": 1, "unit": "nM"}]}
